Measured values published in ChEMBL document CHEMBL1133431, “1,3-Diarylcycloalkanopyrazoles and diphenyl hydrazides as selective inhibitors of cyclooxygenase-2” (Bioorg Med Chem Lett, 2000).
pIC50: −log10 of the molar value.

Experiments:
[1] = target: Prostaglandin G/H synthase 1 (Homo sapiens, UniProt P23219); assay: Inhibitory activity against human prostaglandin G/H synthase 1 in platelet-rich plasma measured by the presence of thromboxane A2
Summary of the method: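 Human peripheral blood drawn into heparin; platelet-rich plasma collected by centrifugation (200×g, 20 min, room temperature) and diluted 1:20 in 0.9% NaCl. Compound or vehicle preincubated 15 min at 37 °C, then stimulated with calcium ionophore A-23187 (free acid) for 15 min at 37 °C, then chilled on ice 5 min. Supernatant thromboxane B2 measured by radioimmunoassay.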

[2] = target: T1, Prostaglandin G/H synthase 2 (Homo sapiens, UniProt P35354); assay: Inhibitory activity against human prostaglandin G/H synthase 2 in ECV-304 cells measured by the presence of PGE-2; assay type: cell-based
T1 sequence (P35354 whole entry): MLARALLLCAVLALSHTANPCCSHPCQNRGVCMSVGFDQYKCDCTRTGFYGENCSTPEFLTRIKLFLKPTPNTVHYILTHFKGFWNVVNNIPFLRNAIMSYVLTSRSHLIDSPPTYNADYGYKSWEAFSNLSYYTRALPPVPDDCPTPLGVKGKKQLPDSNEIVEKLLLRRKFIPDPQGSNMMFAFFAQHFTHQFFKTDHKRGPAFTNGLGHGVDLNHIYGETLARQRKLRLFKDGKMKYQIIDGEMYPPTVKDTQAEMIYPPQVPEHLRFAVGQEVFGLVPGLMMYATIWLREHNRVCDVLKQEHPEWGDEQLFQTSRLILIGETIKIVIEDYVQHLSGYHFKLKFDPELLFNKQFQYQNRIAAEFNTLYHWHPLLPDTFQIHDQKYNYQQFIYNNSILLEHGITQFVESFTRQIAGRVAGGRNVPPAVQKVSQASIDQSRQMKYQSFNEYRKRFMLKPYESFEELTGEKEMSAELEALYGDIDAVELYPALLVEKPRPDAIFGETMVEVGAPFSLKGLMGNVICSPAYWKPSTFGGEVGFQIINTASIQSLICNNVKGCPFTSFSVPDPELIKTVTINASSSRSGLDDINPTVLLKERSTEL

Sequence of Prostaglandin G/H synthase 1 (P23219 whole entry): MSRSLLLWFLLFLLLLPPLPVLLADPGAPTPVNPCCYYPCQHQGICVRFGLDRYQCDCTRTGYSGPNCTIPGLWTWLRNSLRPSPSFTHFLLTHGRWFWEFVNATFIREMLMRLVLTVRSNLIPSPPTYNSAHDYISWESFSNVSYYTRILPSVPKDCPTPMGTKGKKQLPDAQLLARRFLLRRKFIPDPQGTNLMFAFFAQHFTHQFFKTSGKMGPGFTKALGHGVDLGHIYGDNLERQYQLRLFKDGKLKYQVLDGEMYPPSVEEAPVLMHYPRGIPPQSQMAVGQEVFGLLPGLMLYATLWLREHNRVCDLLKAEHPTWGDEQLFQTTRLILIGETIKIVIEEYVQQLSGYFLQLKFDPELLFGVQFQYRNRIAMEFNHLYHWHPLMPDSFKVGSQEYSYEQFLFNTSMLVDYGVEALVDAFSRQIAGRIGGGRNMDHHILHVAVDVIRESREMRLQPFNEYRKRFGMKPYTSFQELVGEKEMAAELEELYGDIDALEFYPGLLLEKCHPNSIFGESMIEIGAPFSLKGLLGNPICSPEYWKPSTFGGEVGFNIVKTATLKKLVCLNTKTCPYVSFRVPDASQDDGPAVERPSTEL

| SMILES | pIC50 [1] | pIC50 [2] |
| --- | --- | --- |
| Cc1ccc(NNC(=O)c2ccc(Cl)cc2)cc1 | < 5.00 | 8.00 |
| Clc1ccc(-c2nn(-c3ccc(Cl)cc3)c3c2CCCCC3)cc1 | < 5.00 |  |
| CS(=O)(=O)c1ccc(-n2nc(-c3ccc(F)cc3)c3c2CCCC3)cc1 | < 5.00 | < 5.00 |
| COc1ccc(-n2nc(-c3ccc(Cl)cc3)c3c2CCCCC3)cc1 | < 5.00 |  |
| COc1ccc(-n2nc(-c3ccc(Cl)cc3)c3c2CCC(NOC(C)=O)C3)cc1 (configuration not stated) | < 5.00 | < 5.00 |
| CS(=O)(=O)c1ccc(-n2nc(-c3ccc(Cl)cc3)c3c2CCCC3)cc1 | < 5.00 | < 5.00 |
| COc1ccc(-n2nc(-c3ccc(Cl)cc3)c3c2CCC(O)C3)cc1 (configuration not stated) | < 5.00 | 6.34 |
| Cc1ccc(-n2nc(-c3ccc(Cl)cc3)c3c2CCCCC3)cc1 | < 5.00 |  |
| Cc1ccc(NNC(=O)c2ccccc2)cc1 | < 5.00 | 6.48 |
| O=C(NNc1ccccc1)c1ccc(Cl)cc1 | < 5.00 | 6.48 |
| COc1ccc(-n2nc(-c3ccc(Cl)cc3)c3c2CCC(N(O)C(C)=O)C3)cc1 (configuration not stated) | < 5.00 | 5.62 |
| COc1ccc(NNC(=O)c2ccccc2)cc1 | < 5.00 | 6.74 |
| COc1ccc(-n2nc(-c3ccc(Cl)cc3)c3c2CCC(F)C3)cc1 (configuration not stated) | < 5.00 |  |
| c1ccc(-c2nn(-c3ccccc3)c3c2CCC3)cc1 | < 5.00 |  |
| CS(=O)(=O)c1ccc(-n2nc(-c3ccc(Cl)cc3)c3c2CCCCC3)cc1 |  | < 5.00 |
| O=C(NNc1ccccc1)c1ccccc1 | < 5.00 | 5.00 |

Next, values leading:

| pIC50 [1] | pIC50 [2] | SMILES |
| --- | --- | --- |
| < 5.00 | < 5.00 | CS(=O)(=O)c1ccc(NNC(=O)c2ccc(Cl)cc2)cc1 |
| < 5.00 | 6.33 | COc1ccc(C(=O)NNc2ccc(Cl)cc2)cc1 |
| < 5.00 | < 5.00 | CS(=O)(=O)c1ccc(NNC(=O)c2ccccc2)cc1 |
| < 5.00 | < 5.00 | COc1ccc(C(=O)NNc2ccccc2)cc1 |
| < 5.00 | 6.89 | COc1ccc(NNC(=O)c2ccc(Cl)cc2)cc1 |
| < 5.00 | 6.28 | O=C(NNc1ccc(Cl)cc1)c1ccccc1 |
| < 5.00 | < 5.00 | Clc1ccc(-c2nn(-c3ccc(Cl)cc3)c3c2CCC3)cc1 |
| < 5.00 | 6.47 | O=C(NNc1ccc(Cl)cc1)c1ccc(Cl)cc1 |
